Source: ChEMBL document CHEMBL1150385, “Synthesis and evaluation of [2-(4-quinolyloxy)phenyl]methanone derivatives: novel selective inhibitors of transforming growth factor-beta kinase” (J Med Chem, 2008)

Legend:
[1] = Inhibition of TGF-beta expressed in human A549 cells assessed as luciferase activity after 4 hrs by Smad2/3 reporter assay; type: cell-based
How it was run: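 A549 human lung epithelial cells stably carrying a luciferase reporter driven by four tandem Smad2/3 binding sequences (p(SBE)4-Luc); cells given test compound together with TGF-β1 (2 ng/ml), cultured 4 h, then luciferase activity read by chemiluminescence (Steady Glo); IC50 values reported.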

[2] = molecular target: Proto-oncogene tyrosine-protein kinase Src (Homo sapiens, UniProt P12931); assay: Inhibition of c-Src
Chain of Proto-oncogene tyrosine-protein kinase Src (P12931 2-536 limits assumed): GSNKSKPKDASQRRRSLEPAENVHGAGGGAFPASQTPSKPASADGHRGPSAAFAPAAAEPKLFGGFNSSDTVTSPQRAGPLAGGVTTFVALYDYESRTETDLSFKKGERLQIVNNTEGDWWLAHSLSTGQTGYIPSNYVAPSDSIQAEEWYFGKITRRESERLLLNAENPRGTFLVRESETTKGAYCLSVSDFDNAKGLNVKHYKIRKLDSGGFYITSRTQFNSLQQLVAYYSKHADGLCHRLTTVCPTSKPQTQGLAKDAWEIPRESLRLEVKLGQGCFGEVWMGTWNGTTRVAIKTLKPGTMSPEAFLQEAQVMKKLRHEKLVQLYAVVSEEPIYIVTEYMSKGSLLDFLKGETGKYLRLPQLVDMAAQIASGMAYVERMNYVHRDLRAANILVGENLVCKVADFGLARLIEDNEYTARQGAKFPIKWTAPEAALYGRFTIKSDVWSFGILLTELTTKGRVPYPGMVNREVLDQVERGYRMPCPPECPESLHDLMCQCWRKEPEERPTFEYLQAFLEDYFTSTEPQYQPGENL

TGF-beta receptor type-1 = molecular target: T1, TGF-beta receptor type-1 (Homo sapiens, UniProt P36897); assay: Inhibition of ALK5 by filter binding assay
T1 sequence (P36897 whole entry): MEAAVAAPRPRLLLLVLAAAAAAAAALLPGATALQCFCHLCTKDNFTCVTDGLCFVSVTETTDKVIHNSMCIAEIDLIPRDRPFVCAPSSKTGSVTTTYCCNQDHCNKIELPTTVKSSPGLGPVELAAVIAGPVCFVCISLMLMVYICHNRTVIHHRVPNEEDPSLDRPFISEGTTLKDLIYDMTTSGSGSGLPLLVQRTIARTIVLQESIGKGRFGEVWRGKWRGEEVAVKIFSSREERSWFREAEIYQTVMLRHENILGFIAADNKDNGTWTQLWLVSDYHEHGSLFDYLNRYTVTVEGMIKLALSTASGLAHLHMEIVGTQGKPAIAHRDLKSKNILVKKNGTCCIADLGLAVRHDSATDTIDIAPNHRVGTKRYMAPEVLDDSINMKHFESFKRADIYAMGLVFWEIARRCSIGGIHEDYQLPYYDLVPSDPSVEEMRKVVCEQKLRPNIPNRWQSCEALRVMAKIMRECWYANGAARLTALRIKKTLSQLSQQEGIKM

[3] = Inhibition of TGF-beta mediated Smad2 phosphorylation in human A549 cells after 30 mins by Western blot; type: cell-based; settings: A549, 0.5 h

| IC50 [1] | SMILES | also measured |
| --- | --- | --- |
| 4700 nM | COc1cc2nccc(Oc3ccccc3C(=O)c3ccccc3)c2cc1OC | IC50 [2]: 4500 nM; IC50 (TGF-beta receptor type-1): 16000 nM |
| 640 nM | COc1cc2nccc(Oc3ccc(C)cc3C(=O)c3ccccc3)c2cc1OC | IC50 [3]: 500 nM; IC50 [2]: 1700 nM; IC50 (TGF-beta receptor type-1): 2700 nM |
| 1400 nM | COc1cc2nccc(Oc3cc(C)c(C)cc3C(=O)c3ccccc3)c2cc1OC |  |
| 2100 nM | COc1cc2nccc(Oc3cc(C)c(Cl)cc3C(=O)c3ccccc3)c2cc1OC |  |
| 3200 nM | COc1cc2nccc(Oc3ccc(Br)cc3C(=O)c3ccccc3)c2cc1OC |  |
| > 10000 nM | COc1ccc(Oc2ccnc3cc(OC)c(OC)cc23)c(C(=O)c2ccccc2)c1 |  |
| 2700 nM | COc1cc2nccc(Oc3ccc(Cl)cc3C(=O)c3ccccc3)c2cc1OC |  |
| 8500 nM | COc1cc2nccc(Oc3ccc(C)cc3C(=O)c3ccc(C(C)(C)C)cc3)c2cc1OC |  |
| > 10000 nM | COc1cc2nccc(Oc3ccc(C)cc3C=O)c2cc1OC |  |
| 2300 nM | COc1cc2nccc(Oc3ccc(C)cc3C(C)=O)c2cc1OC | IC50 [2]: 8400 nM; IC50 (TGF-beta receptor type-1): 4400 nM |
| 830 nM | CCc1ccc(Oc2ccnc3cc(OC)c(OC)cc23)c(C(C)=O)c1 |  |
| 540 nM | CCCc1ccc(Oc2ccnc3cc(OC)c(OC)cc23)c(C(C)=O)c1 |  |
| 2200 nM | COc1cc2nccc(Oc3ccc(C)cc3C(=O)C3CCCC3)c2cc1OC |  |
| 420 nM | COc1cc2nccc(Oc3cc(C)c(Cl)cc3C(C)=O)c2cc1OC |  |
| > 10000 nM | COc1cc2nccc(Oc3ccc(C)cc3C(=O)N3CCCCC3)c2cc1OC |  |
| 2700 nM | COc1cc2nccc(Oc3ccc(C)cc3C(=O)c3ccco3)c2cc1OC |  |
| > 10000 nM | COc1cc(Oc2ccnc3cc(OC)c(OC)cc23)c(C(C)=O)cc1OC |  |
| > 10000 nM | COc1cc2nccc(Oc3ccccc3C(C)=O)c2cc1OC |  |
| 1100 nM | CCC(=O)c1cc(OC)ccc1Oc1ccnc2cc(OC)c(OC)cc12 |  |
| 1800 nM | CCC(=O)c1ccc(OC)cc1Oc1ccnc2cc(OC)c(OC)cc12 |  |
| 2500 nM | COc1cc2nccc(Oc3ccc(C)cc3C(=O)c3ccno3)c2cc1OC |  |
| 590 nM | COc1ccc(Oc2ccnc3cc(OC)c(OC)cc23)c(C(C)=O)c1 |  |
| > 10000 nM | CCCOc1ccc(Oc2ccnc3cc(OC)c(OC)cc23)c(C(C)=O)c1 |  |
| 5500 nM | COc1cc2nccc(Oc3cc(C)ccc3C(C)=O)c2cc1OC |  |
| 2200 nM | CCCCc1ccc(Oc2ccnc3cc(OC)c(OC)cc23)c(C(C)=O)c1 |  |
| 4900 nM | COc1ccc(C(=O)c2ccccc2)c(Oc2ccnc3cc(OC)c(OC)cc23)c1 |  |
| 5600 nM | CCOc1ccc(Oc2ccnc3cc(OC)c(OC)cc23)c(C(C)=O)c1 |  |
| 8800 nM | COc1ccc(C(C)=O)c(Oc2ccnc3cc(OC)c(OC)cc23)c1 |  |
| 3800 nM | COc1cc2nccc(Oc3ccc(F)cc3C(C)=O)c2cc1OC |  |
| 620 nM | CCC(=O)c1cc(C)ccc1Oc1ccnc2cc(OC)c(OC)cc12 |  |

| SMILES | IC50 [1] | also measured |
| --- | --- | --- |
| COc1cc2nccc(Oc3cc(C)c(C)cc3C(C)=O)c2cc1OC | 370 nM | IC50 [3]: 500 nM; IC50 [2]: 13000 nM; IC50 (TGF-beta receptor type-1): 630 nM |
